These results are taken from ChEMBL document CHEMBL1799968, “Dimethyl-diphenyl-propanamide derivatives as nonsteroidal dissociated glucocorticoid receptor agonists” (J Med Chem, 2010).

One data set addresses T1, Progesterone receptor (Homo sapiens, UniProt P06401).
T1 sequence (P06401 whole entry): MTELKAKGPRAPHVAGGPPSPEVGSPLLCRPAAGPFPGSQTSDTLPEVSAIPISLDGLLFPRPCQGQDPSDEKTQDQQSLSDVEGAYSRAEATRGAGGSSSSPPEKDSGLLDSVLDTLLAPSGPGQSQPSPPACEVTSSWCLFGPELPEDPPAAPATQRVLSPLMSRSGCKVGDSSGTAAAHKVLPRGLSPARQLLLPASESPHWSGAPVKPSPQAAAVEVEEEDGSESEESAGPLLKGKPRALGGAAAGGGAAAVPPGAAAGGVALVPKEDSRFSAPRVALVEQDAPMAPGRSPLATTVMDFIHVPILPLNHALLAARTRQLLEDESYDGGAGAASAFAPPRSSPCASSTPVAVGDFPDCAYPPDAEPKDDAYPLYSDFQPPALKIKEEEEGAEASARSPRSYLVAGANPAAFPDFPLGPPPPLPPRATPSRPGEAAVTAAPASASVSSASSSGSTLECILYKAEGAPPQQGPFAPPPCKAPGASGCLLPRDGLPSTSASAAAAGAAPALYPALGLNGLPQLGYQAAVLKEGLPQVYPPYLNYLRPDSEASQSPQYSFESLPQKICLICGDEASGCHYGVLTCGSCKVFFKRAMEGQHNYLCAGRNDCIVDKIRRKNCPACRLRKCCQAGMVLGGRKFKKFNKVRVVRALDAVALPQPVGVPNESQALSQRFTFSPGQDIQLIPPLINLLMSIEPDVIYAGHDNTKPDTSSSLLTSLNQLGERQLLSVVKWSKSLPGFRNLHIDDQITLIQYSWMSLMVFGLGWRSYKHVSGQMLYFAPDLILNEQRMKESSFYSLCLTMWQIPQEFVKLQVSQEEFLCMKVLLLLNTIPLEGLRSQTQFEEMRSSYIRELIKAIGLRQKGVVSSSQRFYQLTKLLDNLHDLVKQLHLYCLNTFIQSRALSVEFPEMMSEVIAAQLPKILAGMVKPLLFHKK
As to the kind of experiment: Binding affinity to progesterone receptor by fluorescence polarization assay. In outline: (§1)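 Fluorescence polarization competition of test compound against a fluorescently labelled ligand for binding to full-length receptor or its ligand-binding domain.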
(In fluorescence polarisation assays a small probe gives low polarisation when free and higher when bound to something large.)

In the next data set the target is T2, Estrogen receptor (Homo sapiens, UniProt P03372).
T2 sequence (P03372 whole entry): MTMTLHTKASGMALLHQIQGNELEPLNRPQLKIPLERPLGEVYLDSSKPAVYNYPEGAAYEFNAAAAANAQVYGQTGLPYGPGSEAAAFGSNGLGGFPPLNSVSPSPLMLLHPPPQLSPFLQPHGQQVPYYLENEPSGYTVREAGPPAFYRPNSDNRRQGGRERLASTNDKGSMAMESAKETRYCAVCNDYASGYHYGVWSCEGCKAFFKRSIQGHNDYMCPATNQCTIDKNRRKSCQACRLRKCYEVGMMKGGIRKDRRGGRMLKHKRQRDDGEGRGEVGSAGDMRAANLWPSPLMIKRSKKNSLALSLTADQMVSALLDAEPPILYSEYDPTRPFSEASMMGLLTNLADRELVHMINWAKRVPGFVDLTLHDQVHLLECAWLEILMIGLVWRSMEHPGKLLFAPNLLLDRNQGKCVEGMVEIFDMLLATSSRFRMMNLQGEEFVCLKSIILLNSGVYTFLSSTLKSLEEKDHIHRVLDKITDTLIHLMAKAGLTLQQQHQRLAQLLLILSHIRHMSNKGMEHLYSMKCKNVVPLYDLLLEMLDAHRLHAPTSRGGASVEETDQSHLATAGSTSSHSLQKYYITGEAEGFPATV
As to the kind of experiment: Binding affinity to ERalpha by fluorescence polarization assay. A digest of the protocol: as §1

Another data set has as its target T3, Androgen receptor (Homo sapiens, UniProt P10275).
T3 sequence (P10275 whole entry): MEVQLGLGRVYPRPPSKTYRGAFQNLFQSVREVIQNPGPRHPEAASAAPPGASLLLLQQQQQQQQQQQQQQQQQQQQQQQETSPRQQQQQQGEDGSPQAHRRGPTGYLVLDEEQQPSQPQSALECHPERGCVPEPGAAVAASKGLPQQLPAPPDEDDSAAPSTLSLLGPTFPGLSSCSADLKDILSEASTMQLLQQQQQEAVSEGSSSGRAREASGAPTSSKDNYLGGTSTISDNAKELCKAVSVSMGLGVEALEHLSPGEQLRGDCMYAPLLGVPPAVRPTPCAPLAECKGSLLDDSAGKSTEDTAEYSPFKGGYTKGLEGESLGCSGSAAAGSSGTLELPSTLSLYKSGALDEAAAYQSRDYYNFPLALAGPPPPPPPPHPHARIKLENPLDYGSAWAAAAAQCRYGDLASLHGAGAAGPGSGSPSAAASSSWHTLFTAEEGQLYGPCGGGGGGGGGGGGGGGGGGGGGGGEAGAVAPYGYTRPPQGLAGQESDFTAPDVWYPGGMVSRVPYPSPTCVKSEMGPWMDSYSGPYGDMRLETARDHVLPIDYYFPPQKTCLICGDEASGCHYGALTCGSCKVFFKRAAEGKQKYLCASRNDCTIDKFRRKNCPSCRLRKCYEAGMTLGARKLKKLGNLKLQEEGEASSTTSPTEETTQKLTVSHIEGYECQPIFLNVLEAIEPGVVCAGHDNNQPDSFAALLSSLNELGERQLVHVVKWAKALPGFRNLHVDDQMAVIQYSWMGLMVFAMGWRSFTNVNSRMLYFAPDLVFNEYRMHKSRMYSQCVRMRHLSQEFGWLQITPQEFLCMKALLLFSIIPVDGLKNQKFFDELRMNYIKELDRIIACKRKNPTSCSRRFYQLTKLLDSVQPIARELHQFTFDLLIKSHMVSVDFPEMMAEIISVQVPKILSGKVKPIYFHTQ
Description: Binding affinity to androgen receptor by fluorescence polarization assay. In outline:
as §1

In data set [1] the target is T4, Mineralocorticoid receptor (Homo sapiens, UniProt P08235).
T4 sequence (P08235 whole entry): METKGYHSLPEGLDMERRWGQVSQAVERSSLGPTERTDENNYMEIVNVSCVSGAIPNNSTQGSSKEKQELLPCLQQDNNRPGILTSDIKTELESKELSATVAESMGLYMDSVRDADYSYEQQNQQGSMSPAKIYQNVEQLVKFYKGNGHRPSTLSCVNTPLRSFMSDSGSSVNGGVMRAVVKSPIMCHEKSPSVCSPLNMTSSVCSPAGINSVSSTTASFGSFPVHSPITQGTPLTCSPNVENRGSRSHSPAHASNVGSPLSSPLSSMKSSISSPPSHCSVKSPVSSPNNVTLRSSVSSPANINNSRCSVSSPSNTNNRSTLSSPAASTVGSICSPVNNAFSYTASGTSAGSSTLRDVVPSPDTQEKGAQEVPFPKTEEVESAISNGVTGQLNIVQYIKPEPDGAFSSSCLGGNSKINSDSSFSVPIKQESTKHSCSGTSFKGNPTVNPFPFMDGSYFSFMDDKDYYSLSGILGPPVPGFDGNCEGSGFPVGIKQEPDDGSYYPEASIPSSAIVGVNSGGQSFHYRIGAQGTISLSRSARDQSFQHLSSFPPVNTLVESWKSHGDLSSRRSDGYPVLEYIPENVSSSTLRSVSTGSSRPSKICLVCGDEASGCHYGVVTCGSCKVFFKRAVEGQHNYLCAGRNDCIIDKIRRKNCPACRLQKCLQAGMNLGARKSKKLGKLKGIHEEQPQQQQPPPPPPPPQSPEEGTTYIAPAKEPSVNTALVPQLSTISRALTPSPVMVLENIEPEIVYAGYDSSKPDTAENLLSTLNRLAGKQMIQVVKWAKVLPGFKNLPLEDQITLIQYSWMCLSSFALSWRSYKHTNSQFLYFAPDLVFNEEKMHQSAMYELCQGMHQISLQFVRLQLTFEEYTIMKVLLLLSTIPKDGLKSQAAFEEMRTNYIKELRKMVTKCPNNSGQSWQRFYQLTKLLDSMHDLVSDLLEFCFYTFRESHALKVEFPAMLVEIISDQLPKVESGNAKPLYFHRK
Description: Agonist activity at mineralocorticoid receptor in human A549 cells. The data set is classed as functional, cell-based.

Data set [2] concerns Rattus norvegicus. Description: Antiinflammatory activity against carrageenan-induced paw edema Sprague-Dawley rat model assessed as inhibition of hind paw swelling at 30 mg/kg, po measured after 5 hrs post carrageenan challenge. The data set is classed as functional. A digest of the protocol:
(§2)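 Male SD rats, fasted overnight plus up to 6 h more. Baseline hind paw volume taken by water plethysmometer. A single oral dose was given in a biologically acceptable medium. 2 h later, under anaesthesia, 1% carrageenan in PBS was injected subcutaneously into both hind paws. Volume was read 3 h post challenge, and swelling was taken as post-challenge minus baseline.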

For data set [3], the system named is Rattus norvegicus. As to the kind of experiment: Toxicity in Sprague-Dawley rat assessed as increase in serum glucose level at 30 mg/kg, po after 6 hrs. Format: organism-based. Also on record: dose 30 mg/kg, route oral. The note with it: in vivo. A digest of the protocol:
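Male SD rats, fasted overnight plus up to 6 h, were given a single oral dose in a biologically acceptable medium. At 6 h they were euthanised with CO2, and blood was taken by intracardiac puncture. Serum glucose was measured by the hexokinase method on an automated chemistry analyzer.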

Data set [4] deals with Rattus norvegicus. Description: Toxicity in Sprague-Dawley rat assessed as induction of TAT activity in liver homogenates at 30 mg/kg, po after 6 hrs. Details: dose 30 mg/kg, route oral. The note with it: in vivo. Format: organism-based. A digest of the protocol:
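Male SD rats, fasted, single oral dose. Liver was biopsied 6 h postdose, snap frozen, homogenised in 150 mM KCl and centrifuged. Protein-normalised supernatants were assayed for TAT activity, read as OD at 340 nm. Values are given as % of TAT activity in prednisolone-treated (30 mg/kg) rats.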

Data set [5] has as its system Rattus norvegicus. As to the kind of experiment: Antiinflammatory activity in po dosed carrageenan-induced paw edema Sprague-Dawley rat model assessed as inhibition of hind paw swelling after 5 hrs post carrageenan challenge. Format: functional. In outline: as §2
In general terms: The carrageenan paw model is a standard test of acute inflammation.

For orientation: Ki means a measure of affinity in units of concentration, obtained from inhibition or displacement. Read a low Ki as a stronger hold on the target. A word on the EC50: it is the concentration at which the effect is half-maximal. Read a low EC50 as higher potency in that assay. Regarding `CC(C)(C(=O)Nc1nncs1)[C@@H](c1ccccc1)c1ccc(O)c(F)c1`, the results for the inhibition constant Ki at Progesterone receptor, on Estrogen receptor and on Androgen receptor were 0.055 µM, > 50 µM and 0.993 µM, respectively. In addition, the EC50 in data set [1] is > 5 µM.
As usually defined, the inhibition in vivo is the drop in the measured response relative to a control, in per cent. The ED50 is the dose at which the effect has come halfway, by size or by number of responders. As to `C[C@]12C=CC(=O)C=C1CC[C@@H]1[C@@H]2[C@@H](O)C[C@@]2(C)[C@H]1CC[C@]2(O)C(=O)CO` [PREDNISOLONE], the “inhibition (INH)” value with Rattus norvegicus [2] (30 mg/kg) is given as 42%. The inhibition in vivo at 30 mg/kg with Rattus norvegicus [2] (Rattus norvegicus, Sprague-Dawley, po, 5 h) stood at 57%. Besides, the Activity entry in the data set on Rattus norvegicus [3] and in the data set with Rattus norvegicus [4] was “Toxic” in each case. Also, the Ki on Estrogen receptor was > 5 µM. In data set [1], the EC50 amounted to 0.002 µM. Further, the median effective dose (ED50) in the data set with Rattus norvegicus [5] came out at 19 mg/kg.
